Experimental findings from ChEMBL document CHEMBL3232762, “Synthesis and biological evaluation of a novel sigma-1 receptor antagonist based on 3,4-dihydro-2(1H)-quinolinone scaffold as a potential analgesic” (Eur J Med Chem, 2014) are described below.

Activity calls are given as the source filed them. No cut-off for these calls is given here.

One assay is filed under the species Cavia porcellus. Kind of assay: Selectivity ratio of Ki for sigma 2 receptor in Dunkin Hartley guinea pig membrane to Ki for sigma 1 receptor in Dunkin Hartley guinea pig membrane. The format is cell membranes.
Assay [1] is described as follows: Displacement of [3H]-DTG from sigma 2 receptor in Dunkin Hartley guinea pig membrane after 120 mins by liquid scintillation counting analysis […]. Type of assay: cell membranes, Cavia porcellus. (In a radioligand displacement assay an active substance lowers the binding of a labelled ligand.)
In assay [2] the target is Sigma non-opioid intracellular receptor 1 (Cavia porcellus, UniProt Q60492). Nature of the assay: Displacement of [3H]-(+)-pentazocine from sigma 1 receptor in Dunkin Hartley guinea pig membrane after 180 mins by liquid scintillation counting analysis. Type of assay: cell membranes.
Assay [3] concerns Mus musculus. Kind of assay: Antinociceptive activity in Kunming mouse assessed as reduction in formalin-induced pain behaviour at 80 mg/kg, ip administered 15 mins before fomalin injection measured during first phase of 0 to 5 mins after formalin challenge. The format is functional. The essentials:
(§1)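 Kunming mice (20 ± 2.0 g), 10–12 per group, dosed i.p. in 30% PEG 400 (10 mL/kg) 15 min before intraplantar formalin. Paw licking/biting time was scored in phase I (0–5 min) and phase II (15–45 min). Antinociception (%) = (vehicle licking time − drug licking time)/vehicle licking time × 100. Two-way ANOVA with Newman-Keuls test.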

For assay [4], the target named is Sigma non-opioid intracellular receptor 1 (Cavia porcellus) (UniProt Q60492). Nature of the assay: Ratio of Ki for sigma 1 receptor in Dunkin Hartley guinea pig membrane in absence of phenytoin to Ki for sigma 1 receptor in Dunkin Hartley guinea pig membrane in presence of phenytoin. Type of assay: cell membranes.
Assay [5] concerns Mus musculus. Kind of assay: Antinociceptive activity in Kunming mouse assessed as reduction in formalin-induced pain behaviour at 40 mg/kg, ip administered 15 mins before fomalin injection measured during second phase of 15 to 45 mins after formalin challenge. The format is functional. The essentials: as §1
Assay [6] relates to Mus musculus. Nature of the assay: Antinociceptive activity in Kunming mouse assessed as reduction in formalin-induced pain behaviour at 160 mg/kg, ip administered 15 mins before fomalin injection measured during first phase of 0 to 5 mins after formalin challenge. Type of assay: functional. The essentials: as §1
For assay [7], the system named is Mus musculus. Nature of the assay: Antinociceptive activity in Kunming mouse assessed as reduction in formalin-induced pain behaviour at 40 mg/kg, ip administered 15 mins before fomalin injection measured during first phase of 0 to 5 mins after formalin challenge. The format is functional. The essentials: as §1
Assay [8] relates to Mus musculus. Nature of the assay: Antinociceptive activity against formalin-induced pain in Kunming mouse assessed as reduction in mean licking and biting time at 80 mg/kg, ip administered 15 mins before fomalin injection measured during second phase of 15 to 45 mins after formalin challenge. Type of assay: functional. The conditions noted are these: route intraperitoneal.
The test system of assay [9] is Mus musculus. Nature of the assay: Antinociceptive activity in Kunming mouse assessed as reduction in formalin-induced pain behaviour at 160 mg/kg, ip administered 15 mins before fomalin injection measured during second phase of 15 to 45 mins after formalin challenge. Type of assay: functional. The essentials:
as §1

The test system of assay [10] is Mus musculus. Kind of assay: Antinociceptive activity in ip dosed Kunming mouse assessed as reduction in formalin-induced pain behaviour administered 15 mins before fomalin injection measured during second phase of 15 to 45 mins after formalin challenge. Type of assay: functional. The method in brief:
as §1

Assay [11] concerns Mus musculus. Kind of assay: Antinociceptive activity against formalin-induced pain in Kunming mouse assessed as reduction in mean licking and biting time at 80 mg/kg, ip administered 15 mins before fomalin injection measured during first phase of 0 to 5 mins after formalin challenge. The format is functional. The conditions noted are these: route intraperitoneal.
For assay [12], the system named is Mus musculus. Kind of assay: Antinociceptive activity in ip dosed Kunming mouse assessed as reduction in formalin-induced pain behaviour administered 15 mins before fomalin injection measured during first phase of 0 to 5 mins after formalin challenge. The format is functional. The essentials: as §1
Assay [13] deals with Mus musculus. Nature of the assay: Antinociceptive activity in Kunming mouse assessed as reduction in formalin-induced pain behaviour at 80 mg/kg, ip administered 15 mins before fomalin injection measured during second phase of 15 to 45 mins after formalin challenge. Type of assay: functional. The essentials:
as §1

Assay [14] addresses Sigma non-opioid intracellular receptor 1 (Homo sapiens, UniProt Q99720). Kind of assay: Binding affinity to sigma 1 receptor (unknown origin).

Sequence of Sigma non-opioid intracellular receptor 1 (Cavia porcellus, UniProt Q60492) (Q60492 whole entry): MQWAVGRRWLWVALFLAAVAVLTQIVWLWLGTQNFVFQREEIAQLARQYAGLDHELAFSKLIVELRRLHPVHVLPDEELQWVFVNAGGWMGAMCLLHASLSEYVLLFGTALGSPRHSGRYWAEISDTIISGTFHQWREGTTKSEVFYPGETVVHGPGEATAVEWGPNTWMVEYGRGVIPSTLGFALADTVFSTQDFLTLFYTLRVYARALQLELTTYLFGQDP
Sequence of Sigma non-opioid intracellular receptor 1 (Cavia porcellus) (Q60492 whole entry): as above
Sequence of Sigma non-opioid intracellular receptor 1 (Homo sapiens, UniProt Q99720) (Q99720 whole entry): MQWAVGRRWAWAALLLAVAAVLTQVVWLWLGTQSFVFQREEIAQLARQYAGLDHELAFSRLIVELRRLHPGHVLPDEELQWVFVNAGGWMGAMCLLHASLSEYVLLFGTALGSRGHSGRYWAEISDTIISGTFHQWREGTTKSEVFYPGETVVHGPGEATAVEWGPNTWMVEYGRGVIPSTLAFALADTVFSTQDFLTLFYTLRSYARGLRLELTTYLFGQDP

On to `O=C1CCc2ccc(OCCCN3CCCCC3)cc2N1Cc1ccccc1`, for which the Ratio Ki in the assay filed under Cavia porcellus came out at 360. The Ki in [1] is 662 nM; in assay [2] it was 1.84 nM.
For `CN1CCN(CCCOc2ccc3c(c2)N(Cc2ccccc2)C(=O)CC3)CC1` the same measures were 37.4, 161 nM and 4.3 nM.
Consider `O=C1CCc2ccc(OCCCN3CCCC3)cc2N1Cc1ccccc1`, for which, in the assay listed under Cavia porcellus, the Ratio Ki was 23.1. The Ki in assay [1] stood at 550 nM; in assay [2], 23.8 nM.
For `O=C1CCc2cc(OCCCCN3CCOCC3)ccc2N1Cc1ccccc1` the same measures were 11.7, 260 nM and 22.2 nM.
Consider `O=C1CCc2cc(OCCCCCN3CCOCC3)ccc2N1Cc1ccccc1`, for which the Ratio Ki in the assay listed under Cavia porcellus worked out at 6.1. In addition, the Ki amounted to 430 nM in assay [1] and 70.7 nM in [2].
Consider `CC1CCN(CCCOc2ccc3c(c2)NC(=O)CC3)CC1`, for which the Ratio Ki in the assay listed under Cavia porcellus came out at 6.1. The Ki in [1] worked out at 409 nM; in assay [2], 66.7 nM.
For `O=C1CCN(CCCOc2ccc3c(c2)N(Cc2ccccc2)C(=O)CC3)CC1`, the Ratio Ki in the assay filed under Cavia porcellus was 18.3. The Ki was 1800 nM in assay [1] and 98.2 nM in assay [2].
`O=C1CCc2ccc(OCCCN3CCCCC3)cc2N1`: the Ratio Ki in the assay listed under Cavia porcellus amounted to 3.2. Moreover, the Ki in assay [1] turned out to be 288 nM; in assay [2], 89.1 nM.
As for `O=C1CCc2ccc(OCCCN3CCN(c4ccccc4)CC3)cc2N1Cc1ccccc1`, the inhibition constant (Ki) in assay [1] was greater than 2000 nM; in assay [2], 341 nM.
With `O=C1CCc2ccc(OCCCN3CCCCC3)cc2N1Cc1ccc(F)cc1`, the inhibition in vivo at 80 mg/kg in the assay with Mus musculus [3] (route intraperitoneal) was 84.8%; in the assay on Mus musculus [13] (route intraperitoneal), 87.7%. For the same molecule, the results for the Ratio Ki (in assay [4]; in the assay listed under Cavia porcellus) were 0.86 and 1070, respectively. Further, the inhibition in vivo at 40 mg/kg is 30.5% in the assay with Mus musculus [5] (route intraperitoneal) and 33.4% with Mus musculus [7] (route intraperitoneal). The inhibition in vivo at 160 mg/kg with Mus musculus [6] (route intraperitoneal) stood at 97.6%; in the assay with Mus musculus [9] (route intraperitoneal), 98.2%. In addition, the Time is reported as 36.13 s with Mus musculus [8] and 12.08 s with Mus musculus [11]. The inhibition constant (Ki) was determined as 1300 nM in assay [1] and 1.22 nM in assay [2]. Further, the results for the ED50 in the assay with Mus musculus [10] and in the assay on Mus musculus [12] were 50.5 mg/kg and 49.4 mg/kg, respectively. For the same molecule, the inhibition result with Mus musculus [10] and in the assay on Mus musculus [12] was “Dose-dependent effect” throughout.
Consider `Cc1ccccc1NC(=N)Nc1ccccc1C` [DITOLYLGUANIDINE], for which the Ki in [1] was 49.2 nM.
Regarding `Cc1ccc(CN2C(=O)CCc3ccc(OCCCN4CCC(C)CC4)cc32)cc1`, the Ratio Ki in the assay listed under Cavia porcellus is 507. Also, the Ki was determined as 755 nM in assay [1] and 1.49 nM in [2].
Take `CN(C)CCCOc1ccc2c(c1)N(Cc1ccccc1)C(=O)CC2`: the Ratio Ki in the assay listed under Cavia porcellus is 2.4. Further, the Ki in [1] came out at 205 nM; in [2], 83.2 nM.
Molecule `COc1cccc2c1CCC(=O)N2CCCN1CCN(c2cccc(Cl)c2)CC1` gave an IC50 in [14] of 47 nM. That is a double-digit nanomolar value.
Regarding `O=C1CCc2ccc(OCCCCCN3CCOCC3)cc2N1Cc1ccccc1`, in the assay listed under Cavia porcellus, the Ratio Ki worked out at 20.4. The Ki in [1] amounted to 1810 nM; in assay [2], 88.4 nM.
For `CC1CCN(CCCOc2ccc3c(c2)N(C)C(=O)CC3)CC1`, in the assay filed under Cavia porcellus, the Ratio Ki turned out to be 7.7. The Ki in assay [1] was 311 nM; in assay [2], 40.2 nM.
The corresponding values for `Cc1ccc(CN2C(=O)CCc3ccc(OCCCN4CCCCC4)cc32)cc1` are 488, 825 nM and 1.69 nM.
As for `O=C1CCc2ccc(OCCN3CCOCC3)cc2N1Cc1ccccc1`, the Ki in [1] and in assay [2] was greater than 2000 nM in each case.
For `O=C1CCc2ccc(OCCCCCCN3CCOCC3)cc2N1Cc1ccccc1`, the Ki in assay [1] came to 2000 nM; in [2], 682 nM.
On to `O=C1CCc2ccc(OCCCCN3CCOCC3)cc2N1CCc1ccccc1`, for which, in the assay filed under Cavia porcellus, the Ratio Ki was 26.8. Further, the Ki was determined as 1200 nM in assay [1] and 44.8 nM in assay [2].
Turning to `O=C1CCc2ccc(OCCCN3CCOCC3)cc2N1CCc1ccccc1`, the Ratio Ki in the assay listed under Cavia porcellus worked out at 4.6. The inhibition constant Ki in assay [1] was determined as 100 nM; in assay [2], 21.6 nM.
For the molecule `O=C1CCc2cc(OCCN3CCOCC3)ccc2N1Cc1ccccc1`, the Ki in assay [1] and in [2] was greater than 2000 nM throughout.
As to `Cc1cc(OCCN2CCOCC2)nn1-c1ccc2ccccc2c1`, the Ratio Ki in the assay filed under Cavia porcellus was greater than 190. Also, the results for the Time in the assay on Mus musculus [8] and in the assay with Mus musculus [11] were 27.34 s and 8.63 s, respectively. Further, the Ki in assay [1] is greater than 2000 nM; in assay [2] it was 10.5 nM.
For the molecule `O=C(CCCN1CCC(O)(c2ccc(Cl)cc2)CC1)c1ccc(F)cc1` [HALOPERIDOL], the affinity in [1], expressed as Ki, was 36.4 nM.
For the molecule `O=C1CCc2ccc(OCCCN3CCOCC3)cc2N1Cc1ccccc1`, the Ratio Ki in the assay listed under Cavia porcellus is 31.8. The Ki in [1] was determined as 471 nM; in assay [2] it was 14.8 nM.
For `O=C1CCc2cc(OCCCN3CCOCC3)ccc2N1Cc1ccccc1`, the Ratio Ki in the assay listed under Cavia porcellus is 1.4. The Ki in assay [1] was 1120 nM; in assay [2], 792 nM.
On to `CCN(CC)CCCOc1ccc2c(c1)N(Cc1ccccc1)C(=O)CC2`, for which the Ratio Ki in the assay listed under Cavia porcellus amounted to 2.5. Also, the Ki worked out at 97.2 nM in assay [1] and 39.4 nM in assay [2].
The corresponding values for `CN1C(=O)CCc2ccc(OCCCN3CCCCC3)cc21` are 10.4, 357 nM and 34.3 nM.
Consider `O=C1CCc2cc(OCCCN3CCOCC3)ccc2N1CCc1ccccc1`, for which the Ratio Ki in the assay filed under Cavia porcellus is 2.4. The Ki is 98.1 nM in [1] and 40.2 nM in [2].
For the molecule `O=C1CCc2ccc(OCCCCN3CCOCC3)cc2N1Cc1ccccc1`, the Ratio Ki in the assay listed under Cavia porcellus was found to be 8.8. The Ki worked out at 530 nM in assay [1] and 60.2 nM in assay [2].
As to `O=C1CCc2cc(OCCCCCCN3CCOCC3)ccc2N1Cc1ccccc1`, the Ki is greater than 2000 nM in assay [1] and 852 nM in assay [2].
`O=C1CCc2cc(OCCCCN3CCOCC3)ccc2N1CCc1ccccc1`: the figures for the Ki in [1] and in [2] were greater than 2000 nM and 195 nM, respectively.
`CC1CCN(CCCOc2ccc3c(c2)N(Cc2ccc(F)cc2)C(=O)CC3)CC1`: the inhibition result in the assay on Mus musculus [3], in the assay on Mus musculus [5], in the assay with Mus musculus [6], with Mus musculus [7], in the assay on Mus musculus [9] and in the assay with Mus musculus [13] was “Active” in each case. The Ratio Ki in assay [4] was determined as 0.91; in the assay listed under Cavia porcellus it was 1250. Further, the Time with Mus musculus [8] was found to be 89.75 s; in the assay with Mus musculus [11] it was 34.82 s. For the same molecule, the Ki is 960 nM in assay [1] and 0.77 nM in assay [2].
Regarding `CC1CCN(CCCOc2ccc3c(c2)N(Cc2ccccc2)C(=O)CC3)CC1`, the Ratio Ki in the assay filed under Cavia porcellus came out at 290. The inhibitory constant (Ki) in assay [1] turned out to be 319 nM; in assay [2], 1.1 nM.

What is called Ki is a measure of affinity in units of concentration, obtained from inhibition or displacement. A higher Ki goes with lower affinity. The term inhibition in vivo denotes the drop in the measured response relative to a control, in per cent. Usually ED50 stands for the dose that gives a 50% effect, or the effect in half of the subjects. For orientation: IC50 means the concentration that gives 50% inhibition.
